The source made the active and inactive calls. The rule behind the calls is not given here.
Experiments:
[1] = molecular target: Voltage-gated inwardly rectifying potassium channel KCNH2 (Homo sapiens, UniProt Q12809); assay: Inhibition of human ERG by patch clamp assay
[2] = molecular target: T1, Nuclear receptor subfamily 1 group I member 2 (Homo sapiens, UniProt O75469); assay: Induction of human PXR activity
T1 sequence (O75469 whole entry): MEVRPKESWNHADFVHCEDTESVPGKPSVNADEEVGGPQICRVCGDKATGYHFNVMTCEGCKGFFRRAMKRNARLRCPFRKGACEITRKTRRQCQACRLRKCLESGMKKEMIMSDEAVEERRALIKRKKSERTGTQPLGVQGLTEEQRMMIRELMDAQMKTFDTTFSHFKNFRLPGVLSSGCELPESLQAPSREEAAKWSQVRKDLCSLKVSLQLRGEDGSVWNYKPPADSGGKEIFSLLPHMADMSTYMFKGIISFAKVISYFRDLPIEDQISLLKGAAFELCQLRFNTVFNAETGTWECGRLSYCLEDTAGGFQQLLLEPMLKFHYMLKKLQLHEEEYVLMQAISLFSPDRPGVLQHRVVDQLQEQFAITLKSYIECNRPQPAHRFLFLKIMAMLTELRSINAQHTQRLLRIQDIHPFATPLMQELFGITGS

[3] = Fraction unbound in rat plasma; assay type: ADME, cell-free
[4] = Fraction unbound in cynomolgus monkey plasma; assay type: ADME, cell-free, Macaca fascicularis
[5] = Fraction unbound in human plasma; assay type: ADME, cell-free
[6] = Half life in rat at 0.5 mg/kg, iv; assay type: ADME, organism-based; set-up: dose 0.5 mg/kg, route intravenous; conditions: in vivo
Macaca fascicularis = species: Macaca fascicularis; assay: Agonist activity at cynomolgus monkey GPR142 relative to tryptophan
Summary of the method: (§1)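 Inositol phosphate accumulation in HEK293 cells transfected with mouse or cynomolgus monkey receptor plasmid, tritiated inositol labelling, compounds in HBSS/0.01% BSA plus 10 mM LiCl, 37 °C for 1 h, SPA scintillation read-out; maximal efficacy expressed relative to tryptophan response.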

[7] = molecular target: T2, Probable G-protein coupled receptor 142 (Mus musculus) (UniProt Q7TQN9); assay: Agonist activity at mouse GPR142 relative to tryptophan; summary of the method: as §1
T2 sequence (whole entry): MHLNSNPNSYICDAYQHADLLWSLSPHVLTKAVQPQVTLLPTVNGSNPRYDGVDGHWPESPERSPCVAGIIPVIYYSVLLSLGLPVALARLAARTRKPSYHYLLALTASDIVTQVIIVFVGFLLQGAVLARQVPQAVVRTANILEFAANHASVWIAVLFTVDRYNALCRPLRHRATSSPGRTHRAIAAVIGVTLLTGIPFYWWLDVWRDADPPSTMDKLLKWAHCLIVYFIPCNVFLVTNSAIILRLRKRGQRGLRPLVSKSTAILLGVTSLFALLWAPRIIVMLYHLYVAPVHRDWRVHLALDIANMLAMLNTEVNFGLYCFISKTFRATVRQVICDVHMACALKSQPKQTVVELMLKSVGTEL

[8] = Agonist activity at cynomolgus monkey GPR142; set-up: species or system Macaca fascicularis
Summary of the method: (§2)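 HEK293 cells, plated at 25 000/well, were transiently transfected with 100 ng receptor plasmid per well. They were labelled overnight with 1.0 μCi/mL tritiated inositol in inositol-free DMEM/10% dialyzed FCS. Cells were then exposed to graded compound levels in HBSS/0.01% BSA with 10 mM LiCl for 1 h at 37 °C. Cells were lysed in cold 20 mM formic acid (5 h, 4 °C), and IP was captured on yttrium silicate SPA beads and read by scintillation counting. EC50 is the mean of three runs.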

[9] = Metabolic stability in rat liver microsomes assessed as compound remaining at 1 uM after 30 mins; assay type: ADME, Microsome; conditions: read-out: Stability
[10] = Metabolic stability in human liver microsomes assessed as compound remaining at 1 uM after 30 mins; assay type: ADME, Microsome; conditions: read-out: Stability
Summary of the method: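 Compound at 1.0 μM was incubated for 30 min in human liver microsomes; percentage of intact compound remaining was determined.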

[11] = molecular target: T3, Probable G-protein coupled receptor 142 (Homo sapiens, UniProt Q7Z601); assay: Agonist activity at human GPR142 expressed in HEK293 cells assessed as inositol phosphate accumulation using [3H]-inositol after 1 hr by scintillation counting; assay type: functional, cell-based
T3 sequence (Q7Z601 whole entry): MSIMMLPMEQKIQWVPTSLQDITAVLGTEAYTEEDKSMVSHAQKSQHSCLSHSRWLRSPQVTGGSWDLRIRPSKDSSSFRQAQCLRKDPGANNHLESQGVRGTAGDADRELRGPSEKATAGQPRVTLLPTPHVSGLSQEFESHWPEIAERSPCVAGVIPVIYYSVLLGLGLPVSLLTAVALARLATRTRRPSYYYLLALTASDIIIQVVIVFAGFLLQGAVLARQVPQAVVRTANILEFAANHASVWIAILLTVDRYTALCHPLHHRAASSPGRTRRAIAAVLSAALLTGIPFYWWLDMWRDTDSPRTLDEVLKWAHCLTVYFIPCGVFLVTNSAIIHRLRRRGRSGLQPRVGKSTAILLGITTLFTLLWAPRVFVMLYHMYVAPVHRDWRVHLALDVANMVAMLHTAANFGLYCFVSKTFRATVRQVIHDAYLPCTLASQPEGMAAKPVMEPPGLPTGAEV

[12] = Clearance in rat at 0.5 mg/kg, iv; assay type: ADME, organism-based; set-up: dose 0.5 mg/kg, route intravenous; conditions: in vivo
Cytochrome P450 3A4 = Cytochrome P450 3A4 (Homo sapiens, UniProt P08684); assay: Inhibition of CYP3A4 (unknown origin); assay type: ADME
Sequence of Cytochrome P450 3A4 (P08684 whole entry): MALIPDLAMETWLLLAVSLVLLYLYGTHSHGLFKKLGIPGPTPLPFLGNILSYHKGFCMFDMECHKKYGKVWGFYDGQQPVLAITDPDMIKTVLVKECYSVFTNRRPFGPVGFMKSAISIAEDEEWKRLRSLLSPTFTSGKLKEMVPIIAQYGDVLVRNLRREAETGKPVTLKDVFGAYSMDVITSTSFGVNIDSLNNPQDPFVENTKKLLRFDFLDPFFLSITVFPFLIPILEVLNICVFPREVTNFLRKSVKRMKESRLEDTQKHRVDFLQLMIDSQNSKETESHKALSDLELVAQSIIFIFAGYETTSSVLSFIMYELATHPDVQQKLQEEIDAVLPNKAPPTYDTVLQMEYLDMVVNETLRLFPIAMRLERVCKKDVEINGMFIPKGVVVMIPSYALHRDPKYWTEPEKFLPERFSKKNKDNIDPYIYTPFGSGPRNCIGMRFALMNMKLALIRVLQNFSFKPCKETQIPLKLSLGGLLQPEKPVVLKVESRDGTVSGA

Cytochrome P450 2D6 = Cytochrome P450 2D6 (Homo sapiens, UniProt P10635); assay: Inhibition of CYP2D6 (unknown origin); assay type: ADME
Sequence of Cytochrome P450 2D6 (P10635 whole entry): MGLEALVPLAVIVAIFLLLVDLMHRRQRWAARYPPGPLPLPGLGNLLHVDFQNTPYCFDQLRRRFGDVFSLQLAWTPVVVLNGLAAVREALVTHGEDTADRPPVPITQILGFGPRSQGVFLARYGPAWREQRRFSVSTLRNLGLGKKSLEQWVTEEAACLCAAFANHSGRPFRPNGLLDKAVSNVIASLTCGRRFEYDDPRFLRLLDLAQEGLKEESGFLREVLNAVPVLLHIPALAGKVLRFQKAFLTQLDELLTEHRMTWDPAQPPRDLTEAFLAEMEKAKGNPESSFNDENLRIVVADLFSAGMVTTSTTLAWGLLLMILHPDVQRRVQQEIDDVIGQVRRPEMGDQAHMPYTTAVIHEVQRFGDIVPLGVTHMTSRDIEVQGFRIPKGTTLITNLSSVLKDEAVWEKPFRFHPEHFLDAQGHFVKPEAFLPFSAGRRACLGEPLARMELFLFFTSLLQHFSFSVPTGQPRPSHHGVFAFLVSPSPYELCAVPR

[13] = molecular target: T4, Probable G-protein coupled receptor 142 (Mus musculus, UniProt Q7TQN9); assay: Agonist activity at mouse GPR142; summary of the method: as §2
T4 sequence (Q7TQN9 whole entry): T2 sequence (whole entry)

[14] = Bioavailability in cynomolgus monkey at 2 mg/kg, sc; assay type: ADME, organism-based, Macaca fascicularis; conditions: in vivo
[15] = Cmax in cynomolgus monkey at 2 mg/kg, sc; assay type: ADME, organism-based, Macaca fascicularis; set-up: dose 2 mg/kg, route subcutaneous; conditions: in vivo
[16] = Tmax in cynomolgus monkey at 2 mg/kg, sc; assay type: ADME, organism-based, Macaca fascicularis; set-up: dose 2 mg/kg, route subcutaneous; conditions: in vivo
[17] = Tmax in cynomolgus monkey at 10 mg/kg, po; assay type: ADME, organism-based, Macaca fascicularis; set-up: dose 10 mg/kg, route oral; conditions: in vivo
Summary of the method: (§3)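 Oral dosing used the ethyl ester prodrug. All pharmacokinetic calculations were based on the parent free acid in plasma.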

[18] = Oral bioavailability in cynomolgus monkey at 10 mg/kg; assay type: ADME, organism-based, Macaca fascicularis; conditions: in vivo; summary of the method: as §3
[19] = Volume of distribution at steady state in cynomolgus monkey at 0.5 mg/kg, iv; assay type: ADME, organism-based, Macaca fascicularis; set-up: dose 0.5 mg/kg, route intravenous; conditions: in vivo, read-out: Vdss
[20] = Cmax in cynomolgus monkey at 10 mg/kg, po; assay type: ADME, organism-based, Macaca fascicularis; set-up: dose 10 mg/kg, route oral; conditions: in vivo; summary of the method: as §3
[21] = Clearance in cynomolgus monkey at 0.5 mg/kg, iv; assay type: ADME, organism-based, Macaca fascicularis; set-up: dose 0.5 mg/kg, route intravenous; conditions: in vivo
[22] = Half life in cynomolgus monkey at 0.5 mg/kg, iv; assay type: ADME, organism-based, Macaca fascicularis; set-up: dose 0.5 mg/kg, route intravenous; conditions: in vivo
[23] = Bioavailability in rat at 2 mg/kg, sc; assay type: ADME, organism-based; conditions: in vivo
[24] = Tmax in rat at 2 mg/kg, sc; assay type: ADME, organism-based; set-up: dose 2 mg/kg, route subcutaneous; conditions: in vivo
[25] = Cmax in rat at 2 mg/kg, sc; assay type: ADME, organism-based; set-up: dose 2 mg/kg, route subcutaneous; conditions: in vivo
[26] = Oral bioavailability in rat at 2 mg/kg; assay type: ADME, organism-based; conditions: in vivo; summary of the method: as §3
[27] = Tmax in rat at 2 mg/kg, po; assay type: ADME, organism-based; set-up: dose 2 mg/kg, route oral; conditions: in vivo; summary of the method: as §3
[28] = Cmax in rat at 2 mg/kg, po; assay type: ADME, organism-based; set-up: dose 2 mg/kg, route oral; conditions: in vivo; summary of the method: as §3
[29] = Volume of distribution at steady state in rat at 0.5 mg/kg, iv; assay type: ADME, organism-based; set-up: dose 0.5 mg/kg, route intravenous; conditions: in vivo, read-out: Vdss
[30] = Permeability across human Caco2 cells; assay type: ADME, cell-based; conditions: Caco-2, read-out: permeability
Mus musculus [31] = species: Mus musculus; assay: Induction of insulin secretion in GPR142-deficient mouse islets at 3 to 10 uM by ELISA in presence of glucose; assay type: functional
Summary of the method: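 Islets isolated from wild-type and GPR142 knockout mice were incubated with test agent at 3.0 and 10.0 μM in the presence of 16.7 mM glucose, and insulin secretion was measured.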

[32] = molecular target: T2, Probable G-protein coupled receptor 142 (Mus musculus); assay: Ex vivo agonist activity at GPR142 in wild type mouse islets assessed as stimulation of insulin secretion at 3 to 10 uM by ELISA in presence of glucose
Summary of the method: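 Islets from wild-type and GPR142 knockout mice incubated with compound at 3.0 and 10.0 μM in presence of 16.7 mM glucose; insulin secretion measured.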

Mus musculus [33] = assay: Antidiabetic activity in wild type mouse assessed as reduction of plasma glucose AUC at 10 mg/kg, sc administered 15 mins before glucose challenge measured up to 90 mins; set-up: scale not given: the % may be the effect or the level left; conditions: route subcutaneous
Mus musculus [34] = assay: Antidiabetic activity in mouse bearing human islets assessed as reduction of plasma glucose AUC at 10 mg/kg, sc administered 15 mins before glucose challenge measured up to 90 mins; set-up: scale not given: the % may be the effect or the level left; conditions: route subcutaneous

Sequence of Voltage-gated inwardly rectifying potassium channel KCNH2 (Q12809 whole entry): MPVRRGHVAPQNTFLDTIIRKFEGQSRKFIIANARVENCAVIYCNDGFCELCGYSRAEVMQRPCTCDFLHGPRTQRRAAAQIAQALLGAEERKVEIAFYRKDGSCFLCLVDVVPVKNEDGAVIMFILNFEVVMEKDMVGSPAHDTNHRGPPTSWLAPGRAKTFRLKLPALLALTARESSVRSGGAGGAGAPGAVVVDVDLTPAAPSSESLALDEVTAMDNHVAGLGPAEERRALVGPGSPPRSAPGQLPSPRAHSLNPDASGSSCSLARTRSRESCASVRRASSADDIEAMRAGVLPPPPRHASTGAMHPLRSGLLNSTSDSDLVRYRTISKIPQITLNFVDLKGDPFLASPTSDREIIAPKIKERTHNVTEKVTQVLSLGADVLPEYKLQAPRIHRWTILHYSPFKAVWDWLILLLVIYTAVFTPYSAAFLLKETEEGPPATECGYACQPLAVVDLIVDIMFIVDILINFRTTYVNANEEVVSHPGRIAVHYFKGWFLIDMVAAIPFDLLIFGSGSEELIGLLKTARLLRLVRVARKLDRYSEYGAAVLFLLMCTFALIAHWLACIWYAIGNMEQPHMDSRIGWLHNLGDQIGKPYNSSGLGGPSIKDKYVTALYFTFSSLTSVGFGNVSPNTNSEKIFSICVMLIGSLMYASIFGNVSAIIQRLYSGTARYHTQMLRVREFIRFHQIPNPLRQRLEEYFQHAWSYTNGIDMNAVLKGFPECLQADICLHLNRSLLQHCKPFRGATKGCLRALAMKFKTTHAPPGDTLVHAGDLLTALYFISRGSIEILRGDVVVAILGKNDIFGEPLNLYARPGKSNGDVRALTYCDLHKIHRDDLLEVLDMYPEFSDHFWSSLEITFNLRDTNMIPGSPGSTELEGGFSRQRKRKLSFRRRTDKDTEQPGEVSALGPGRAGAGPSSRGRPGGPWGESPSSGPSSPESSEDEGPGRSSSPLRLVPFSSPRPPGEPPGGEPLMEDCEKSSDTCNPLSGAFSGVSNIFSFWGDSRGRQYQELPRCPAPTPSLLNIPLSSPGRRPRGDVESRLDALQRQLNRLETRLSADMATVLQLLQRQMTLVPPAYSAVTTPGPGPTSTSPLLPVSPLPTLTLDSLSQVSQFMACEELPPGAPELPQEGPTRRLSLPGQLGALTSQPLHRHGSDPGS

For `Cn1nc(-c2ccncc2)cc1NC(=O)[C@H](Cc1ccccc1)NCC(=O)O`, the IC50 [1] was over 30000 nM, the Activity [2] was “Not Active” and the fraction unbound [3] was 0.01. For the same compound, the fraction unbound [4] was 0.1, the fraction unbound [5] was 0.16 and the half-life [6] was 4.1 h. The Emax (Macaca fascicularis) was 79%, the Emax [7] was 73% and the EC50 [8] was 79 nM. The remaining at 0.5 h, 1 µM [9] was over 90%, the remaining at 0.5 h, 1 µM [10] was over 90% and the EC50 [11] was 52 nM. It also gave a clearance [12] of 2.5 mL/min/kg, an IC50 (Cytochrome P450 3A4) of over 30000 nM and an IC50 (Cytochrome P450 2D6) of over 30000 nM. For the same compound, the EC50 [13] was 31 nM, the bioavailability [14] was 100% and the Cmax [15] was 6.3 µM. For the same compound, the Tmax [16] was 0.5 h, the Tmax [17] was 4 h and the bioavailability [18] was 6%. For the same compound, the Vd [19] was 0.33 L/kg, the Cmax [20] was 0.4 µM and the clearance [21] was 7.33 mL/min/kg. It also gave a half-life [22] of 2.3 h, a bioavailability [23] of 81% and a Tmax [24] of 0.38 h. The Cmax [25] was 7.5 µM, the bioavailability [26] was 3% and the Tmax [27] was 0.83 h. For the same compound, the Cmax [28] was 0.17 µM, the Vd [29] was 0.29 L/kg and the Papp [30] was 0.9 ×10⁻⁶ cm/s. The Activity (Mus musculus [31]) was “inactive”, the Activity [32] was “Active” and the Activity (Mus musculus [33]) was -25%. For the same compound, the Activity (Mus musculus [34]) was -28%.
